Series [1] has as its system Mus musculus. The series can be described thus: Antiinflammatory activity in MOG (35 to 55 residues)-induced C57BL/6 mouse autoimmune encephalomyelitis model assessed as improvement in physical disability at 50 mg/kg, ip administered daily measured on day 35 post immunization. It is filed as functional, organism-based. In short, it runs like this:
(§1)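 Female C57BL/6 mice, 8 weeks old, were immunized s.c. with 100 µg MOG peptide in CFA, plus 400 ng pertussis toxin i.p. at immunization and again at 48 h. Daily i.p. dosing at 50 mg/kg in PBS (pH 7.5) began at clinical score 2 and continued up to 60 days. Controls got an equal volume of PBS (n=5 vs 7). Clinical score and body weight were recorded daily.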

Series [2] deals with Mus musculus. Put plainly: Antiinflammatory activity in MOG (35 to 55 residues)-induced C57BL/6 mouse autoimmune encephalomyelitis model assessed as survival rate at 50 mg/kg, ip administered daily up to 60 days (reference value: 80%). It is filed as functional. The conditions noted are these: C57BL/6, ip, 1440 h.
For series [3], the system named is Mus musculus. Put plainly: Antiinflammatory activity in MOG (35 to 55 residues)-induced C57BL/6 mouse autoimmune encephalomyelitis model assessed as reduction in inflammation in spinal cord at 50 mg/kg, ip administered daily measured at day 60 post immunization. It counts as functional, organism-based. The following applies: in the assay text read “brain” for “spinal cord”. Put shortly: (§2)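 MOG/CFA-immunized female C57BL/6 mice were treated daily at 50 mg/kg i.p. in PBS from score 2 for up to 60 days; controls received PBS. At study end, brain and spinal cord sections were stained with H&E and Luxol Fast Blue. Inflammation was quantified as inflamed area over total tissue area by positive pixel count.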

Series [4] has as its system Mus musculus. Put plainly: Antiinflammatory activity in MOG (35 to 55 residues)-induced C57BL/6 mouse autoimmune encephalomyelitis model assessed as reduction in lesions in cerebellum at 50 mg/kg, ip administered daily up to 60 days by LFB/H and E staining based assay. It counts as functional, organism-based. In short, it runs like this:
as §2

Series [5] has as its system Mus musculus. Put plainly: Antiinflammatory activity in MOG (35 to 55 residues)-induced C57BL/6 mouse autoimmune encephalomyelitis model assessed as reduction in lesions in olfactory tract at 50 mg/kg, ip administered daily up to 60 days by LFB/H and E staining based assay. It counts as functional, organism-based. In short, it runs like this:
as §2

In series [6] the test system is Mus musculus. The series can be described thus: Antiinflammatory activity in MOG (35 to 55 residues)-induced C57BL/6 mouse autoimmune encephalomyelitis model assessed as reduction in lesions in internal capsule at 50 mg/kg, ip administered daily by LFB/H and E staining based assay. It counts as functional, organism-based. In short, it runs like this: as §2
Series [7] concerns Mus musculus. Put plainly: Antiinflammatory activity in MOG (35 to 55 residues)-induced C57BL/6 mouse autoimmune encephalomyelitis model assessed as reduction in accumulation of CD3 positive T-cells in brain at 50 mg/kg, ip administered daily up to 60 days by immunohistochemistry. It is filed as functional, organism-based. In short, it runs like this: (§3)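 MOG/CFA-immunized female C57BL/6 mice were dosed daily at 50 mg/kg i.p. in PBS from score 2 for up to 60 days; PBS controls n=5, treated n=7. Brain sections were immunostained with anti-CD3. Stained cells per µm² were averaged over randomly selected areas.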

Series [8] deals with Mus musculus. The series can be described thus: Antiinflammatory activity in MOG (35 to 55 residues)-induced C57BL/6 mouse autoimmune encephalomyelitis model assessed as reduction in accumulation of CD3 positive T-cells in internal capsule at 50 mg/kg, ip administered daily up to 60 days by immunohistochemistry. It is filed as functional, organism-based. In short, it runs like this:
as §3

The subject of series [9] is Mus musculus. The series can be described thus: Antiinflammatory activity in MOG (35 to 55 residues)-induced C57BL/6 mouse autoimmune encephalomyelitis model assessed as reduction in accumulation of CD3 positive T-cells in cerebellum at 50 mg/kg, ip administered daily up to 60 days by immunohistochemistry. It counts as functional, organism-based. In short, it runs like this: as §3

Series [10] in a line: Elimination rate constant in C57BL/6 mouse serum at 50 mg/kg, ip administered as single dose measured up to 360 mins by UPLC-MS analysis. It is filed as ADME, organism-based. In short, it runs like this:
(§4)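 Healthy female C57BL/6 mice (n = 27, 18–22 g) received one i.p. dose of 50 mg/kg, given as a 10 mg/mL aqueous solution (equimolar HCl, pH raised to 6 with NaHCO3). Blood and brain were sampled at 0, 5, 15, 30, 45, 60, 120, 240 and 360 min, 3 mice per time point. Samples were spiked with benzophenone internal standard, lyophilized, extracted into methanol, and quantified by C18 UPLC-MS.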

The nature of series [11]: Half life in C57BL/6 mouse serum at 50 mg/kg, ip administered as single dose by UPLC-MS analysis. It is filed as ADME, organism-based. Put shortly: as §4
A short description of series [12]: Cmax in C57BL/6 mouse serum at 50 mg/kg, ip administered as single dose measured up to 360 mins by UPLC-MS analysis. The arrangement: dose 50 mg/kg, route intraperitoneal. It counts as ADME, organism-based. Put shortly:
as §4

The nature of series [13]: Tmax in C57BL/6 mouse serum at 50 mg/kg, ip administered as single dose measured up to 360 mins by UPLC-MS analysis. It counts as ADME, organism-based. In short, it runs like this:
as §4

A short description of series [14]: AUC (0 to 360 mins) in C57BL/6 mouse serum at 50 mg/kg, ip administered as single dose by UPLC-MS analysis. It is filed as ADME, organism-based. More on the design: dose 50 mg/kg, time < 6 hr, route intraperitoneal. Put shortly:
as §4

Series [15] can be described thus: Elimination rate constant in C57BL/6 mouse brain at 50 mg/kg, ip administered as single dose measured up to 360 mins by UPLC-MS analysis. It counts as ADME, organism-based. Put shortly:
as §4

The nature of series [16]: Half life in C57BL/6 mouse brain at 50 mg/kg, ip administered as single dose by UPLC-MS analysis. It counts as ADME, organism-based. Put shortly:
as §4

Series [17] in a line: Cmax in C57BL/6 mouse brain at 50 mg/kg, ip administered as single dose measured up to 360 mins by UPLC-MS analysis. It counts as ADME, organism-based. The arrangement: dose 50 mg/kg, route intraperitoneal. In short, it runs like this:
as §4

The nature of series [18]: Tmax in C57BL/6 mouse brain at 50 mg/kg, ip administered as single dose measured up to 360 mins by UPLC-MS analysis. It is filed as ADME, organism-based. In short, it runs like this:
as §4

Series [19] is described as follows: AUC (0 to 360 mins) in C57BL/6 mouse brain at 50 mg/kg, ip administered as single dose by UPLC-MS analysis. It is filed as ADME, organism-based. The arrangement: time < 6 hr, dose 50 mg/kg, route intraperitoneal. In short, it runs like this:
as §4

Series [20] has as its system Mus musculus. The series can be described thus: Toxicity in MOG (35 to 55 residues)-induced C57BL/6 mouse autoimmune encephalomyelitis model assessed as bdoy weight cahnges at 50 mg/kg, ip administered daily up to 60 days. It counts as organism-based. The conditions noted are these: in vivo, 1440 h. In short, it runs like this:
as §1

Series [21] deals with T1, Protein-arginine deiminase type-1 (Homo sapiens, UniProt Q9ULC6).
T1 sequence (Q9ULC6 whole entry): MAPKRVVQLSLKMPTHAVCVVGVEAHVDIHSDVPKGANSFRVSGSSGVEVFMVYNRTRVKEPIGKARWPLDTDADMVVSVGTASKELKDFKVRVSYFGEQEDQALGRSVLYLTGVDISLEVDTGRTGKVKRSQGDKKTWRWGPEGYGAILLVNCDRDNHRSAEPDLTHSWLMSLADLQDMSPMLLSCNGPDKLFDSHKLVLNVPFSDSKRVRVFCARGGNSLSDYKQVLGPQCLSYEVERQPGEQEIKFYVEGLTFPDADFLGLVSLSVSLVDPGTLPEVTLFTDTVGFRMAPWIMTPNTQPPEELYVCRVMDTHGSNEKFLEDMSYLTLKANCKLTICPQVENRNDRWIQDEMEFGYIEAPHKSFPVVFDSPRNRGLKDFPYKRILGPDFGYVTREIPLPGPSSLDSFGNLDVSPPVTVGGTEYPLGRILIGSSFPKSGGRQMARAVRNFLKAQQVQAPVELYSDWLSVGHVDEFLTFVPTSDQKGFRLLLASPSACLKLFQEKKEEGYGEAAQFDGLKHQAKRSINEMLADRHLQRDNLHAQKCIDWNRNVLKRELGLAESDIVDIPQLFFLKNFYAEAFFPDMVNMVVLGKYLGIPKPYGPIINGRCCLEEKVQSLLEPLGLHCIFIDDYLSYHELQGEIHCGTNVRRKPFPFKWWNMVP
Put plainly: Inhibition of full length human GST-tagged PAD1 expressed in baculovirus infected Sf9 insect cells preincubated for 30 mins followed by substrate addition measured after 30 mins. In short, it runs like this:
(§5)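 Colorimetric citrulline assay at 37 °C in 100 mM Tris, 100 mM NaCl, 10 mM CaCl2, 5 mM DTT, pH 7.5, with about 5% DMSO. Enzyme (hPAD1 50 nM, mPAD2 100 nM) was preincubated with inhibitor (0.1–10 mM) for 30 min. Substrate was then added at 5 mM final for a further 30 min. Diacetyl monoxime/thiosemicarbazide reagent was added, samples were boiled 15 min, and A530 was read.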

The target of series [22] is Protein-arginine deiminase type-2 (Mus musculus, UniProt Q08642). Put plainly: Inhibition of full length mouse GST-tagged PAD2 expressed in baculovirus infected Sf9 insect cells preincubated for 30 mins followed by substrate addition measured after 30 mins. In short, it runs like this:
as §5

Series [23] deals with Protein-arginine deiminase type-4 (Homo sapiens, UniProt Q9UM07). The series can be described thus: Inhibition of full length human GST-tagged PAD4 expressed in baculovirus infected Sf9 insect cells preincubated for 30 mins followed by substrate addition measured after 30 mins.

As a reminder, the half-life is the time in which the quantity being followed falls by half. The term Cmax denotes the peak of the concentration-time curve. Broadly, the Tmax is the time at which the peak concentration occurs. A word on the AUC(0-t): it is the area under the concentration-time curve up to a stated or last time point. Low readings indicate less exposure, high ones more exposure. Usually Ki stands for the equilibrium dissociation constant of an inhibitor or competing ligand from its target. A low value points to higher affinity.

The structures appear in SMILES notation. Activity calls are given as the source filed them. The rule behind the calls is not given here.

Sequence of Protein-arginine deiminase type-2 (Q08642 whole entry): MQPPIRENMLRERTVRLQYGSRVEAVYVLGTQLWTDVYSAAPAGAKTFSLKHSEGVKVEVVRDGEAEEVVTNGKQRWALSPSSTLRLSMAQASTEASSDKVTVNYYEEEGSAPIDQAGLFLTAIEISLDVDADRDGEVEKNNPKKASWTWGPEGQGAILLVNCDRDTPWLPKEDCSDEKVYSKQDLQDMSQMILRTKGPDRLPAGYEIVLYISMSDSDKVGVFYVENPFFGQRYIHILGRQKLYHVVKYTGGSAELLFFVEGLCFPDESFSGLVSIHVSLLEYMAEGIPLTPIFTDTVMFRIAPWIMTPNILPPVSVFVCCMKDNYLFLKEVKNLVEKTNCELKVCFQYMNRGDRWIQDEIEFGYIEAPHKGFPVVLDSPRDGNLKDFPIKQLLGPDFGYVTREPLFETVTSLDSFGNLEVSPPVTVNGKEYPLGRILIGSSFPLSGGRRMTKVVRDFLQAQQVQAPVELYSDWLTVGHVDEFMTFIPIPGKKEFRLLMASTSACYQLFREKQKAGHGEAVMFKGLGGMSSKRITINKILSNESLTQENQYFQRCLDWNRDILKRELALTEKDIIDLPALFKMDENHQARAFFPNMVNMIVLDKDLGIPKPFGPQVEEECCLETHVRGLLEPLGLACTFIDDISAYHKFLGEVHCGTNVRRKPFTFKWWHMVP
Sequence of Protein-arginine deiminase type-4 (Q9UM07 whole entry): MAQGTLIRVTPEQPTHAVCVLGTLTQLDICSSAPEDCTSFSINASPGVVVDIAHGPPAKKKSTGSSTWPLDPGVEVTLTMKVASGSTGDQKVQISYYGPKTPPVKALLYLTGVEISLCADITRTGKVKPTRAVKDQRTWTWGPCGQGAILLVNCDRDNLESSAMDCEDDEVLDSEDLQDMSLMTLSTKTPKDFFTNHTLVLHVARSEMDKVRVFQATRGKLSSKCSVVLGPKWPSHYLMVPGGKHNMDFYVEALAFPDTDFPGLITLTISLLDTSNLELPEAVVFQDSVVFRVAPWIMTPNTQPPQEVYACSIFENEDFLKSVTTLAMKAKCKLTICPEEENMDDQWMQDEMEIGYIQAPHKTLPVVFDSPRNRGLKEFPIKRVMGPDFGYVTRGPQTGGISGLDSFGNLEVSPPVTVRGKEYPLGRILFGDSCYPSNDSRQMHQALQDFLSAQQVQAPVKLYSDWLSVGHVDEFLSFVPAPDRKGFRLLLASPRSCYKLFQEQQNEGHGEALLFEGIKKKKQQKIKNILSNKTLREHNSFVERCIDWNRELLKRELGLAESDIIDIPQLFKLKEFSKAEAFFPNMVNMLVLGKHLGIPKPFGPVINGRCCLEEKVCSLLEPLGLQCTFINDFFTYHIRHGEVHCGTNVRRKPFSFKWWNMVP

Turning to `Cl.Cn1cccc1C(=O)N[C@@H](CCn1ccnc1)C(=O)NCc1ccccc1`, the result in the series with Mus musculus [1], with Mus musculus [3], in the series on Mus musculus [4], in the series on Mus musculus [5], with Mus musculus [6] and with Mus musculus [7] was Active. Also, the outcome in the series on Mus musculus [8] and in the series on Mus musculus [9] was Active. For the same molecule, the survival at 50 mg/kg in the series on Mus musculus [2] was found to be 100%. Also, the k el at 6 h is 0.000333 s⁻¹ in series [10] and 0.0003 s⁻¹ in series [15]. Further, the values for the half-life in [11] and in series [16] were 34.8 min and 38.5 min, respectively. The values for the Cmax in series [12] and in series [17] were 12000 ng/mL and 170 ng/mL, respectively. The Tmax in series [13] and in series [18] was 15 min in each case. Further, the AUC(0-t) at 6 h is 8460 ng·h/mL in series [14] and 105 ng·h/mL in [19]. The Activity entry in the series with Mus musculus [20] is “Non-Toxic”.

With `Cn1cccc1C(=O)N[C@@H](CCn1ccnn1)C(=O)NCc1ccccc1`, the Ki worked out at 112 µM in [21] and 71 µM in [22].

Take `O=C(N[C@@H](CCn1ccnn1)C(=O)NCc1ccccc1)c1ccco1`: the Ki in series [23] came to 2820 µM; in series [21] it was 1090 µM; in [22] it was 282 µM.

The values above are taken from ChEMBL document CHEMBL4024752, “Noncovalent Protein Arginine Deiminase (PAD) Inhibitors Are Efficacious in Animal Models of Multiple Sclerosis” (J Med Chem, 2017).
